Bioassay records from PubChem BioAssay.
Runt-CBFb FRET = blocks binding of human RUNX1 Runt domain to CBFb; actives 0.46% (n = 220,000); Cerulean-Runt/Venus-CBFb FRET ratio 530/480, 1 h; inhibition, % at 20 µM; Q01196+Q13951; AID 1496;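 active = inhibition over about 50% at 20 µM in the single-dose screen, limit read from the data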
Target sequence (Q01196 whole entry, looked up, the tested form may be a part): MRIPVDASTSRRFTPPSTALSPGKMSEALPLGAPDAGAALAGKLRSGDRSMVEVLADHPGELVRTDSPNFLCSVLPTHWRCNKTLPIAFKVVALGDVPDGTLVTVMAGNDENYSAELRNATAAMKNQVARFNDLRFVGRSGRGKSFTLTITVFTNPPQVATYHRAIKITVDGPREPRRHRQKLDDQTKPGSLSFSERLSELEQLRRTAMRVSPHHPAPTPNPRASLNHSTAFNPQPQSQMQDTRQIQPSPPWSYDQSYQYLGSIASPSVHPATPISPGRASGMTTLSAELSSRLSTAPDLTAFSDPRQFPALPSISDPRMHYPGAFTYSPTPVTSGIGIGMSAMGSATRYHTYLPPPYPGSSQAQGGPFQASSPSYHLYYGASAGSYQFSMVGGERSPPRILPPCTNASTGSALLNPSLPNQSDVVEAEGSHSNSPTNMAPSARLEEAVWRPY
Target sequence (Q13951 whole entry, looked up, the tested form may be a part): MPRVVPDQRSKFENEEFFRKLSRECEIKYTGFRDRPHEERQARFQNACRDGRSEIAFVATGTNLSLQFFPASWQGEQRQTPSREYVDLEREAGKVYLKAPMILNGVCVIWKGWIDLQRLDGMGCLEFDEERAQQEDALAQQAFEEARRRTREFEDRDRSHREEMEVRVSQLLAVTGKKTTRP
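Measured by: fluorescence energy transfer, 422 nm excitation, 530/480 nm emission; test system: Cerulean-tagged RUNX1 Runt domain (FRET donor) fusion protein; buffer or medium: Tris pH 7.5 buffer with BSA; compound: one dose, 20 µM compound, 1% DMSO; times: two 1 h room-temperature incubations shielded from light; benchmarks: unlabeled CBFb 5 µM, positive control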
MEX-5 binding = C. elegans MEX-5 TCR-2 RNA binding activity | Q9XUB2 | MEX-5/FITC-TCR2 RNA binding, fluorescence polarization; hits give low values | activity score (negative = inhibition of binding), % at 10 µM | actives 0.38% (n = 300,000);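 active = inhibition past about -25% in most replicates, and total fluorescence under double the plate's negative control median, limit read from the data; inconclusive = replicates evenly split on the limit, or fluorescence at least double controls; inactive = too little inhibition in most replicates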
EBV gp42 inh = EBV gp42 inhibition; Q1HVG2; Fluorescence polarization binding assay, mP read-out; inhibition, % (tested at 21.74 µM); actives 0.42% (n = 220,000); in the data active = inhibition above about 50%
RanGTP-Imp inh = disruptors of Ran-importin-beta complex formation – biochemical, FRET, CFP-Ran, YFP-importin-beta, homogeneous, primary screen; actives 1.1% (n = 300,000); cell-free CFP-Ran/YFP-importin-beta FRET ratio; inhibition, % (no concentration beside the values);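 active = more than half of the replicate wells show a fall in the fluorescence ratio signal beyond about 16%, limit read from the data, passing the limit was not always enough; inconclusive = exactly half of the replicate wells pass the set limit; inactive = fewer than half of replicates pass the limit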
LANA-H2B inh = blocks KSHV LANA binding to histone H2A/H2B; Q9QR71; cell-free LANA-H2A/H2B peptide, fluorescence polarization; inhibition, % (test concentration not listed); actives 0.6% (n = 320,000); AID 2629; in the data active = inhibition mostly above about 10%, no sharp cut-off; inactive = mostly below about 6.7%
Runt-SMMHC FRET = Runt domain-CBFb-SMMHC interaction inhibition; Q01196+Q13951; Cerulean-Runt/Venus-CBFb-SMMHC FRET ratio 530/480, 1 h; inhibition, % at 20 µM; actives 0.74% (n = 220,000); AID 1434;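 active = mean inhibition across duplicate retests at 20 µM reaching about 50%, limit read from the data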;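 also: inhibitors lower the FRET ratio by blocking Runt binding to CBFb-SMMHC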
A number is an active result; i = inactive; ? = inconclusive; nt = no result shown; + = active, no number. Hits are enriched below; roughly 2.4% of the tested compounds scored in any of these assays.

SMILES | Runt-CBFb FRET | MEX-5 binding | EBV gp42 inh | RanGTP-Imp inh | LANA-H2B inh | Runt-SMMHC FRET
N#Cc1c2ccc(OCC(=O)NCc3ccco3)cc2n2ccccc12 | nt | i | nt | 20.9 | i | nt
COc1ccc(OCc2csc(N)n2)cc1 | i | i | i | i | i | i
CCn1cc(C=O)c2cc(S(=O)(=O)N3CCOCC3)ccc21 | i | i | i | i | i | i
Nc1c2ccccc2nc2ccccc12 | i | i | i | 175.2 | i | 81.6
NC(=O)[C@@H]1CCCN1Cc1c(C(=O)N2CCc3ccccc3C2)nc2ccc(Cl)cn12 | nt | -31.5 | nt | i | i | nt
COC(OC)c1ccnc(-c2ccc(OC(=O)c3cccs3)cc2)n1 | i | i | 58.9 | i | i | i
CCOC(=O)CN1CCc2c(C)nc3c(-c4ccc(OC)c(OC)c4)cnn3c21 | i | i | i | i | i | i
COCCCNC(=O)C(C#N)c1nc2ccccc2nc1N1CCN(Cc2ccccc2)CC1 (configuration not stated) | i | i | i | ? | nt | i
CCC[n+]1c2ccccc2cc2ccccc21 | nt | i | nt | 155 | i | nt
Cc1ccc(-n2cnc3cc(NCc4cccs4)ccc32)cc1 | i | i | i | 19.1 | i | i
NC(=O)c1nn(CC(=O)Nc2cccc(S(=O)(=O)N3CCCC3)c2)c(=O)c2ccccc12 | nt | nt | nt | nt | i | nt
COc1ccc(NC(=O)C2Cc3ccccc3CN2C(=O)c2ccccc2)cn1 (configuration not stated) | i | -38 | 64 | i | i | i
COc1ccc(C(CNC(=O)c2c(C)nn(Cc3ccccc3)c2Cl)N2CCOCC2)cc1 (configuration not stated) | nt | nt | nt | nt | i | nt
CCOc1ccc(S(=O)(=O)N(C)CC(=O)NCc2ccccn2)cc1 | nt | i | nt | i | i | nt
CCOc1ccc(N2C(=O)CC(N(Cc3ccco3)C(=O)CCC(=O)O)C2=O)cc1 (configuration not stated) | nt | i | i | i | i | nt
CCN(C(=O)c1cc2c(=O)n3cccc(C)c3nc2n1CCCOC)C1CCCCC1 | nt | i | nt | i | i | nt
CC(Cc1cccs1)NC(=O)Nc1ccc(Cl)c(Cl)c1 (configuration not stated) | i | i | i | i | i | i
CCN(C[C@H]1N[C@@](CC)(C(=O)OC)[C@H]2C(=O)N(Cc3ccccc3)C(=O)[C@@H]12)S(=O)(=O)c1ccc(-c2ccccc2)cc1 | nt | nt | nt | nt | i | nt
CCc1c(C)c(C#N)c2[nH]c3ccccc3n2c1=S | i | i | i | i | i | 84.0
CCc1cc(=O)n2c([nH]c3ccccc32)c1C#N | i | i | i | i | i | i
COc1ccc2nc(Nc3nc(C)c(C(C)=O)s3)sc2c1 | i | i | i | 18.1 | i | i
COc1ccc(-c2csc(NC(=O)CSc3nc(C)cs3)n2)cc1 | nt | i | i | i | i | nt
CCOc1ccc(OCCCC(=O)NCCc2ccc(OC)cc2)cc1 | nt | i | nt | i | 11 | nt
CCN1C(=O)/C(=C/C=C2/Sc3ccccc3N2CCO)SC1=S | i | i | i | i | i | i
CCOc1ccc(NC(=O)CSc2nnc(CNC(=O)c3cccs3)o2)cc1 | nt | nt | nt | i | i | nt
SMILES | Runt-CBFb FRET | MEX-5 binding | EBV gp42 inh | RanGTP-Imp inh | LANA-H2B inh | Runt-SMMHC FRET
CC(C)(C)NC(=O)C1Cc2ccccc2CN1C(=O)Nc1ccccc1Cl (configuration not stated) | i | i | i | i | i | i
CCN(CC)CCCC(C)NC(=O)c1ccc(C(F)(F)F)cc1 (configuration not stated) | i | i | i | i | i | i
Cc1nc(C(=O)Nc2ccc(F)cc2)nn1-c1ccc([N+](=O)[O-])cc1 | i | i | i | i | 12 | i
Cc1cn(C2OC(CC(=O)Oc3ccccc3)C(O)C2O)c(=O)[nH]c1=O (configuration not stated) | nt | i | nt | i | i | nt
COc1ccc(C#Cc2ccc3c(c2)c(=O)c2ccccc2n3C)cc1 | nt | i | nt | 84 | i | nt
O=C(NCCN1CCN(c2ccccc2)CC1)C1CCN(S(=O)(=O)c2cccc3nonc23)CC1 | i | i | i | i | i | i
COC(=O)C1=CN(C2CCCCC2)C=C(C(=O)OC)C1c1ccc2c(c1)OCO2 | i | i | i | i | i | 74.9
N/C(=N\N=C\c1ccc(O)c(O)c1)c1nonc1N | i | i | i | i | 17.8 | i
Cc1[nH]c(=O)[nH]c(=O)c1CSCC(=O)OCC(=O)Nc1ccccn1 | i | i | 51 | i | i | i
CN(C)CCCNS(=O)(=O)c1cc(Cl)ccc1Cl | i | i | i | i | i | i
O=C(O)c1ccc(N2C(=O)/C(=C/c3ccc(-c4ccc([N+](=O)[O-])cc4)o3)C=C2c2ccccc2)cc1 | i | i | 81.8 | i | i | i
C#CCOc1ccc(C2C3=C(CC(C)(C)CC3=O)N(CC(=O)O)C3=C2C(=O)CC(C)(C)C3)cc1 | nt | i | nt | 162 | i | nt
CC(C)C(c1nnnn1Cc1ccc(F)cc1)N1CCSCC1 (configuration not stated) | i | i | i | i | i | i
COc1ccc(NS(=O)(=O)c2ccc(C)c(C(=O)NNC(=O)c3ccccc3O)c2)cc1 | nt | i | nt | i | i | nt
Cc1ccc(C)n1-c1cccc(C(=O)O)c1 | i | -93 | i | i | i | i
Cc1ccc(NC(=O)/C(C#N)=C/c2ccc(C)s2)c(C)c1 | i | -54 | i | i | i | i
CNC(=O)c1cc2c(=O)n3cccc(C)c3nc2n(C(C)C)c1=N | i | i | i | 183.5 | i | 59.8
O=C(COc1ccccc1)NC1CCCCCCC1 | nt | i | nt | i | 8.9 | nt
Nc1c(C(=O)NCCN2CCOCC2)c2nc3ccccc3nc2n1CCc1ccccc1 | 73.7 | i | i | 85.1 | i | i
CCCCN1C(=O)/C(=C/C=C2\Oc3ccccc3N2CC)SC1=S | i | -28.3 | 104.2 | i | nt | i
Cn1cc(Br)c(C(=O)Nc2nccs2)n1 | i | i | i | i | i | i
Cc1sc2nc(-c3cccs3)oc(=O)c2c1C | nt | i | nt | 32.2 | i | nt
CCCCC1=CC2=C(c3ccco3)C(=O)C(C)(OC(=O)c3ccc(OC)cc3)C(=O)C2=CN1C1CC1 (configuration not stated) | i | -59 | i | i | i | i
CCCC[n+]1c2ccccc2cc2ccccc21 | nt | i | nt | 150 | i | nt
COc1ccc(C2C3=C(CC(C)(C)CC3=O)Nc3cc4c(cc32)OCO4)cc1 (configuration not stated) | i | i | i | i | i | i
Cc1ccc2c(c1)c1ccc3c(c1n2C)C(=O)C=CC3=O | 55 | nt | i | nt | nt | i
O=C(Nc1ccccc1F)C(=Cc1sc(N2CCOCC2)nc1-c1ccccc1)C(=O)Nc1ccccc1F | i | -43.2 | 61.6 | i | i | i
O=C(N=Nc1c(O)[nH]c2ccccc12)c1cc(-c2cccs2)[nH]n1 | i | i | i | i | i | i
COc1cccc(NC(=O)[C@@H]2CCC(=O)N2C2OC(=O)c3ccccc32)c1 (some centres not stated) | nt | i | nt | i | i | nt
CCCn1nc(NC(=O)c2ccco2)c2cc3cc(C)ccc3nc21 | i | i | i | 79 | i | 82
